The record followed here is ChEMBL document CHEMBL1141462, “Tetranorclerodanes and clerodane-type diterpene glycosides from Dicranopteris dichotoma” (J Nat Prod, 2007).

The CC50 is the concentration giving 50% cytotoxicity. Read a high CC50 as better tolerance by the cells. As usually defined, the EC50 is the concentration at which the effect is half-maximal. Read a high EC50 as weaker potency.

Data set [1] in a line: Cytotoxicity against C8166 cells by MTT assay. The format is cell-based. Particulars: human. The method, boiled down: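 C8166 cells were used, with viability read by MTT. Cytotoxicity was expressed as CC50.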
The nature of data set [2]: Selectivity index, CC50 against C8166 cell/ EC50 against HIV1. The format is functional. The procedure, abridged: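 The ratio is CC50 divided by EC50. CC50 comes from MTT cytotoxicity in C8166 cells, and EC50 from inhibition of HIV-1 cytopathic effect.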
The test system of data set [3] is Human immunodeficiency virus 1. Nature of the data set: Antiviral activity against HIV1. Type of data set: functional, organism-based. The method, boiled down: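 HIV-1 activity was measured as inhibition of virus-induced cytopathic effect and reported as EC50.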

For the molecule `CC1=CCC[C@@H]2[C@@](C)(CC/C(C)=C/CO)[C@H](C)C[C@H](O[C@@H]3O[C@@H](C)[C@H](O[C@@H]4O[C@H](CO)[C@@H](O)[C@H](O)[C@H]4O)[C@@H](O)[C@H]3O)[C@@]12C`, the CC50 in data set [1] turned out to be 325 µM. The “Ratio CC50/EC50” value in data set [2] is on record as more than 3.82. The response in data set [3] was half-maximal at 85.1 µM (EC50).
Turning to `C[C@@H]1C[C@H](O)[C@@]2(C)C(C=O)=CCC[C@@H]2[C@@]1(C)CC(=O)O`, the midpoint of cytotoxicity in data set [1], the CC50, lay at 713 µM. In data set [2], the “Ratio CC50/EC50” value is listed as more than 2.19. This molecule also returned an EC50 in data set [3] of 325 µM.
`C=C[C@](C)(O)CC[C@@]1(C)[C@H](C)C[C@H](O[C@@H]2O[C@@H](C)[C@H](O[C@@H]3O[C@H](COC(C)=O)[C@@H](O)[C@H](O)[C@H]3O)[C@@H](O)[C@H]2O)[C@@]2(C)C(C)=CCC[C@H]12` showed a CC50 in data set [1] of 121 µM. Also, the “Ratio CC50/EC50” value in data set [2] was 1.1. In data set [3], this molecule showed a concentration giving a half-maximal response (EC50) of 110 µM.
Taken in the same sequence, the figures for `C=C[C@@](C)(O)CC[C@@]1(C)[C@H](C)C[C@H](O)[C@@]2(C)C(C)=CCC[C@H]12` were 653 µM, more than 10.99 and 59.4 µM.
For `Cc1cn([C@H]2C[C@H](N=[N+]=[N-])[C@@H](CO)O2)c(=O)[nH]c1=O` [ZIDOVUDINE], in data set [1], the CC50 turned out to be 5750 µM. In addition, the “Ratio CC50/EC50” value in data set [2] turned out to be 390406.06. The molecule further returned a concentration giving a half-maximal response (EC50) in data set [3] of 0.0147 µM.
As for `C=C[C@](C)(O)CC[C@@]1(C)[C@H](C)C[C@H](O[C@@H]2O[C@@H](C)[C@H](O[C@@H]3O[C@H](CO)[C@@H](OC(C)=O)[C@H](O)[C@H]3O)[C@@H](O)[C@H]2O)[C@@]2(C)C(C)=CCC[C@H]12`, in data set [1], half-maximal cytotoxicity (CC50) was put at 305 µM. Also, the “Ratio CC50/EC50” value in data set [2] is more than 2.09. In addition, the EC50 in data set [3] was found to be 145 µM.
Taken in the same sequence, the figures for `C[C@@H]1C[C@H](O)[C@@]2(C)C(CO)=CCC[C@@H]2[C@@]1(C)CC(=O)O` were 709 µM, more than 2.34 and 302 µM.
Taken in the same sequence, the figures for `CC(=O)OC[C@H]1O[C@@H](O[C@@H]2[C@@H](O)[C@@H](O)[C@H](O[C@H]3C[C@@H](C)[C@](C)(CC/C(C)=C/CO)[C@H]4CCC=C(C)[C@]34C)O[C@H]2C)[C@H](O)[C@@H](O)[C@@H]1O` were 136 µM, 1.78 and 76.3 µM.
On to `CC1=CCC[C@@H]2[C@@](C)(CC(=O)O)[C@H](C)C[C@H](O)[C@@]12C` [AYLTHONIC ACID], for which it took 751 µM to reach half-maximal cytotoxicity in data set [1] (CC50). In data set [2], the “Ratio CC50/EC50” value was more than 3.81. Moreover, the EC50 in data set [3] worked out at 197 µM.
